Screening data deposited in PubChem BioAssay by several laboratories.
Shown are actives, neighbours in structure and some others; about 0.79% of the full set was active somewhere.
TNAP inh no acc: inhibitors of human TNAP without phosphate acceptor | 200,000 compounds, 0.26% hits | inhibition, % at 20 µM | P05186 | purified TNAP, CDP-star luminescence, 30 min;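 active = tissue-nonspecific alkaline phosphatase inhibition above about 50% at 20 µM in the single-dose screen, limit read from the data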;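 note: 0% = DMSO negative control and 100% = EDTA positive control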
p97 inhibitor: inhibitors of human p97 ATPase. P55072. recombinant p97 ATPase, Kinase-Glo ATP luminescence, 3 h. inhibition, % at 8 µM. 220,000 compounds, 0.42% hits; in the data active = inhibition above about 15%;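 note: 0% = DMSO vehicle and 100% = wells lacking enzyme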
Redox H2O2 prof: compounds producing H2O2 with reducing agent – biochemical, NIH compound library profiling, artefact control for MLSCN library redox annotation, primary screen; DTT-dependent redox cycling H2O2, phenol red/HRP absorbance; 100% = 100 µM peroxide control, 0% = buffer; 200,000 compounds, 0.03% hits; activation, % at 10 µM;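 active = activation of at least 50% relative to the plate's high and low controls in the primary single-dose screen; inactive = activation below 50%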;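 note: compound incubated with DTT at 0.8 mM final as the reducing agent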
TNAP inh hiacc: TNAP (human) inhibition, high acceptor. P05186. purified TNAP, CDP-star luminescence, 1 M DEA. inhibition, % at 20 µM. 200,000 compounds, 0.03% hits. AID 1135;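 active = over 50% inhibition of tissue-nonspecific alkaline phosphatase at 20 µM in the single-dose screen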;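 note: plate controls were DMSO wells for no effect and EDTA-quenched wells as full inhibition for full effect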
G6PDH CS: inhibits Leuconostoc G6PDH, flagging false hits in G6PDH-based assays; Purified L. mesenteroides G6PDH, diaphorase/resazurin coupled fluorescence, 45 min; inhibition, % at 5 µM; 200,000 compounds, 0.12% hits; AID 1020; in the data active = inhibition above about 50%
TNAP act hiacc: TNAP (human) activation, high acceptor; P05186; purified TNAP, CDP-star luminescence, 1 M DEA, 30 min; hits give high values; 0 = EDTA background, 1 = DMSO-only activity; activation factor at 20 µM; 200,000 tested, under 10 active; AID 1136;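 active = activation factor at least 2 at 20 µM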
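Control set: EDTA negative control, DMSO positive control / Assay system: human TNAP / Quantity: TNAP 1/800 final / Evaluation: TNAP activation factor scaled between EDTA and DMSO control wells / Measured by: luminescent substrate turnover signal / Compound dosing: one dose, 20 µM / Times: 30 min enzyme reaction at room temperature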
p97 confirm: human p97 ATPase inhibition, confirmation; shares compounds with p97 inhibitor; recombinant p97 ATPase, Kinase-Glo ATP luminescence; inhibition, % at 8 µM; 760 compounds, 44% hits; AID 1517;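 active = percent inhibition of p97 ATPase above a set limit, the primary screen's mean plus 3 SD, cut at about 15% in these data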;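 note: 0% = DMSO wells and 100% = wells lacking p97 protein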
Starred values were filed as active, the others as inactive; . = no result given.

SMILES	TNAP inh no acc	p97 inhibitor	Redox H2O2 prof	TNAP inh hiacc	G6PDH CS	TNAP act hiacc	p97 confirm
CCOc1ccccc1NC(=O)NCc1ccco1	.	5	.	.	.	.	.
O=[N+]([O-])c1ccc2nc(SCc3ccccc3Cl)sc2c1	-5	-3	-5	-1	3	1	.
O=C1CCc2ccc(NS(=O)(=O)c3ccc(F)cc3)cc2N1	-9	5	-1	-3	2	1	.
Cn1c2ccccc2c(=O)c2c(=O)n(Cc3ccco3)c(-c3ccc(F)cc3)nc21	.	46*	.	.	.	.	17*
O=C(O)CCCN1C(=O)/C(=C\c2ccc(-c3nc4ccccc4s3)o2)SC1=S	.	15*	.	.	.	.	3
C=CC(=O)NC(NC(=O)C=C)c1ccccc1F	.	-1	.	.	.	.	.
O=C1/C(=C/c2c[nH]c3ccccc23)CCC/C1=C\c1c[nH]c2ccccc12	35	29*	0	2	17	1	23*
CC(C)C1Oc2cc3oc(=O)ccc3cc2C1=O (stereo not drawn)	-9	3	0	-6	9	1.1	.
COC(=O)COc1ccc(NC(=O)c2ccco2)cc1	.	6	.	.	.	.	.
COc1ccc(/C(N)=C/C(=O)C(C)(C)C)cc1	8	34*	2	-5	2	1.1	-2
O=C(N/N=C/c1cccc([N+](=O)[O-])c1)c1cc(-c2ccc3c(c2)OCO3)n[nH]1	.	10	.	.	.	.	.
CCOC(=O)c1c(C)[nH]c(C(=O)N2CCN(c3ccc(OC)cc3)CC2)c1C	-19	-4	-2	-2	-2	1	.
COC(=O)[C@@H](NC(=O)N1CCC(C)CC1)C(C)C	.	6	.	.	.	.	.
Cc1c(NS(=O)(=O)c2ccc(S(=O)(=O)c3ccccc3)s2)c(=O)n(-c2ccccc2)n1C	.	16*	.	.	.	.	17*
CC1=Nc2ccccc2/C1=C/c1c(N)n2c(S(=O)(=O)C(C)C)nsc2nc1=O	0	22*	0	7	7	0.9	36*
CSc1cccc(NC(=S)N2CCC(N(C)C3CCCC3)CC2)c1	0	7	0	3	1	1	.
Cc1ccc(C(=O)NC(=C(Cl)Cl)S(=O)(=O)c2ccc(Cl)cc2)cc1	-4	17*	1	-3	2	1	23*
COCCCNC(=O)c1cccn2c(=O)c3cc4ccccc4cc3nc12	-4	15*	-4	-2	28	1	-14
O=[N+]([O-])c1cc(S(=O)(=O)C(F)(F)F)ccc1Sc1nc2ccccc2[nH]1	-12	20*	0	0	2	1	29*
Cc1ccc(N=C2NC(=O)/C(=C/C=C/c3ccco3)S2)cc1	32	10	0	15	2	0.8	.
CC1=NN(c2nc(-c3ccc(Cl)cc3)cs2)C(=O)C1	-8	16*	-6	1	1	1	7
O=C(CCl)Nc1nc(-c2ccco2)c(-c2ccco2)s1	-9	18*	0	9	15	0.9	42*
O=C(NOC(=O)c1ccccc1Cl)c1cccs1	-6	1	0	0	2	1	.
NC(=S)Nc1cccc2cccnc12	-11	3	2	2	4	1	.
N#CC1=C(N)Oc2cc(Nc3ccccc3)ccc2C1c1ccncc1 (stereo not drawn)	1	20*	7	-3	12	1	33*
Cn1c(-c2ccccc2)c(C(=O)CCl)c2ccccc21	-5	34*	-2	0	3	1	34*
O=C(CCN1CCN(c2ccccc2F)CC1)Nc1ccc2c(c1)OCO2	10	-1	0	-2	9	1	.
Cc1ccc(S(=O)(=O)C(NC(=O)c2ccccc2)=C(Cl)Cl)cc1	.	5	-3	.	.	.	.
CCOC(=O)c1sc(NC(=O)c2c(C)nn(Cc3ccccc3)c2C)cc1C	-5	20*	-3	1	-26	1	6
